Assay outcomes deposited in PubChem by several laboratories.
proCasp3 act – activates human procaspase-3. P42574. recombinant procaspase-3 D3A, Ac-DEVD-pNA absorbance 405 nm. activation, % at 8.5 µM. actives 0.11% (n = 330,000). AID 463141;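 active = activation above the mean of all tested compounds plus 3 SD, cut at about 21% in these data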;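 also: 0% = DMSO alone and 100% = DMSO wells spiked with extra 5 µM PC-3 D3A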
Target sequence (P42574 whole entry D9A/D28A/D175A): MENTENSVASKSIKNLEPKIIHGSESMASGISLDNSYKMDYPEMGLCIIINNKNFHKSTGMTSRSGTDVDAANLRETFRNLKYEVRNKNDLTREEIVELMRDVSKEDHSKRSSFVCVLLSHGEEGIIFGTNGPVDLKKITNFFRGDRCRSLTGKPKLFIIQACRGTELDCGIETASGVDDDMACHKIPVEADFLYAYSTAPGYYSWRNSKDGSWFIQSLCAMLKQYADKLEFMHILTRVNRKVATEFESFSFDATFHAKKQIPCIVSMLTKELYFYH
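material = Procaspase-3 D3A mutant | probe or stimulus = Ac-DEVD-pNA | compound = single dose, 8.5 µM nominal compound, 0.8% DMSO | timing = 1 h preincubation, 2 h reaction | measured by = 405 nm absorbance of p-nitroaniline, reads at 0 and 120 min | benchmarks = DMSO-only low control, 5 µM PC-3 D3A high control | repeats = singlicate, each compound tested once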
proCasp7 act – counter-screen for procaspase-3 activators: activators of human procaspase-7; actives 0.093% (n = 330,000); activation, % at 8.5 µM; recombinant procaspase-7, Ac-DEVD-pNA absorbance 405 nm; D23A/D198A/D206A triple mutant, cannot self-cleave; scale: DMSO 0, 5 µM enzyme 100;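 active = percent activation above the screen-wide mean plus 3 SD, cut at about 25% in these data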
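Assay system: Uncleavable procaspase-7 mutant enzyme | Input: 2 µM procaspase-7 mutant as dispensed | Timing: 1 h compound preincubation, 2 h substrate cleavage, 25 °C | Repeats: One well per compound | Control set: DMSO wells as 0%, DMSO with 5 µM added PC-7 as 100% | Technique: Epi-absorbance of released pNA at 405 nm, two timepoints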
MPTP block – blocks calcium-induced mitochondrial swelling | isolated mouse mitochondria, Ca2+ swelling absorbance, 30 min | inhibition, % at 10 µM | actives 1.4% (n = 360,000) | AID 602449;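 active = inhibition of 50% or more, scaled per plate between neutral and stimulator controls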;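 also: 0% = DMSO wells given calcium and 100% = 1 mM EGTA wells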
aDG glyco up – increases alpha dystroglycan glycosylation; Pro5-aDG cells, alpha-DG glycosylation AlphaScreen (IIH6); 0% Pro5, 100% B10-LARGE cell signal; AID 624168; actives 0.22% (n = 360,000); activation, % at 10 µM;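 active = activation of at least 8% versus controls, or a plate z-score of at least 8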;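 also: Pro5 are CHO cells carrying HIG-tagged alpha-DG that lacks glycosylation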
GRIN3A LBD mod – modulates the human NR3A ligand-binding domain | NR3A LBD differential scanning fluorimetry, Tm shift; 0% = protein alone, 100% = glycine-bound protein | Tm shift relative to glycine control, % at 25 µM | actives 2.5% (n = 340,000);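 active = melting temperature shift of at least 10% of the positive control shift, at one fixed dose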
The depositor's hits bear a star. Sampled rows, rich in hits. Any-hit rate of the full collection: about 3.7%.

`Nc1nc(SCc2cccnc2)c2ncn(C3OC(CO)C(O)C3O)c2n1` (stereo unspecified) gave MPTP block -1, aDG glyco up 0 and GRIN3A LBD mod 4.
For O=C(Nc1ccccc1C(=O)O)c1cccc(C(=O)Nc2ccccc2C(=O)O)c1 the results were proCasp3 act 4, proCasp7 act 1, MPTP block 0, aDG glyco up 0 and GRIN3A LBD mod 10*.
Screening COc1cc(/C=C2\S/C(=N/S(=O)(=O)c3ccc(C)cc3)NC2=O)c([N+](=O)[O-])cc1OC returned proCasp3 act 3, proCasp7 act -2, MPTP block 8, aDG glyco up 0 and GRIN3A LBD mod -4.
For COc1ccc(CC(=O)NNC(=O)COc2ccc(C)cc2)cc1S(=O)(=O)N1CCOCC1 the results were proCasp3 act 2, proCasp7 act -5, MPTP block -1, aDG glyco up 0 and GRIN3A LBD mod 10*.
Screening Nc1nnc(SCCOc2cccc(Br)c2)s1 returned proCasp3 act 4, proCasp7 act -1, MPTP block -1, aDG glyco up 0 and GRIN3A LBD mod 13*.
`O=C(Nc1cccc(S(=O)(=O)N2CCOCC2)c1)c1cn(-c2ccccc2)nc1-c1ccc(F)cc1` gave proCasp3 act 9, proCasp7 act -1, MPTP block 18, aDG glyco up 0 and GRIN3A LBD mod 22*.
O=C(/C=C/c1ccc2c(c1)OCO2)NCCSCc1cccc(Cl)c1 was read as proCasp3 act -3, proCasp7 act 2, MPTP block -17, aDG glyco up 0 and GRIN3A LBD mod 26*.
`CCOc1ccccc1NC(=O)Nc1ccccn1` gave proCasp3 act -2, proCasp7 act 9, MPTP block 1, aDG glyco up 0 and GRIN3A LBD mod -1.
For COc1cccc(C(O)c2ncc(-c3ccccc3)[nH]2)c1 (stereo unspecified) the results were MPTP block 0 and aDG glyco up 0.
Screening O=C(COc1cc(Cl)c(Cl)cc1Cl)Nc1cccc(O)c1 returned proCasp3 act -4, proCasp7 act 7, MPTP block 3, aDG glyco up 0 and GRIN3A LBD mod 18*.
COc1cc(OC)cc(N(C(=O)c2ccco2)C(C(=O)NC2CCCC2)c2ccc(N(C)C)cc2)c1 (stereo unspecified) was read as proCasp3 act -6, proCasp7 act 1, MPTP block -1, aDG glyco up 0 and GRIN3A LBD mod 2.
`CCOc1nc(OCC)c2[nH]c(C(=O)O)c(Br)c2n1` gave MPTP block 0, aDG glyco up 0 and GRIN3A LBD mod -5.
Screening O=C(Cc1ccccc1Cl)N1CCN(c2ncccn2)CC1 returned proCasp3 act 0, proCasp7 act 0, MPTP block -1, aDG glyco up 0 and GRIN3A LBD mod 12*.
O=C(O)c1ccc(Oc2ccc([N+](=O)[O-])cc2)c([N+](=O)[O-])c1 was read as MPTP block 0, aDG glyco up 0 and GRIN3A LBD mod 6.
Cc1cc2c(Nc3ccccc3)ncnc2s1 was read as proCasp3 act 4, proCasp7 act 8, MPTP block -1, aDG glyco up 0 and GRIN3A LBD mod 2.
COc1cc(/C=C2\OC(=O)c3c(OC)cccc32)ccc1O was read as proCasp3 act -17, proCasp7 act -15, MPTP block -1, aDG glyco up 0 and GRIN3A LBD mod 17*.
O=C(Nc1ccccc1C(=O)O)c1ccccc1 was read as proCasp3 act -11, proCasp7 act -2, MPTP block -2, aDG glyco up 0 and GRIN3A LBD mod 6.
For O=C(Nc1ccc(-c2csc(Nc3cccc(C(F)(F)F)c3)n2)cc1)c1cc([N+](=O)[O-])cc(C(F)(F)F)c1 the results were proCasp3 act 2, proCasp7 act -1, MPTP block 3, aDG glyco up 0 and GRIN3A LBD mod 21*.
For CC(Sc1ccc(Cl)cc1)C(=O)Nc1ccc2c(c1)OCO2 (stereo unspecified) the results were proCasp3 act -3, proCasp7 act 0, MPTP block 1, aDG glyco up 0 and GRIN3A LBD mod -3.
